# Apaf1 activ: activators of human Apaf-1 apoptosome | O14727 | Apaf-1 apoptosome caspase-3 activation, DEVD-Rh110 fluorescence; stronger effect = lower value | activity change, negative = activation, % at 20 µM | hit rate 0.31% among 330,000 | AID 489031;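 active = activity change at or below -40% at 20 µM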
# Target sequence (O14727 whole entry, looked up): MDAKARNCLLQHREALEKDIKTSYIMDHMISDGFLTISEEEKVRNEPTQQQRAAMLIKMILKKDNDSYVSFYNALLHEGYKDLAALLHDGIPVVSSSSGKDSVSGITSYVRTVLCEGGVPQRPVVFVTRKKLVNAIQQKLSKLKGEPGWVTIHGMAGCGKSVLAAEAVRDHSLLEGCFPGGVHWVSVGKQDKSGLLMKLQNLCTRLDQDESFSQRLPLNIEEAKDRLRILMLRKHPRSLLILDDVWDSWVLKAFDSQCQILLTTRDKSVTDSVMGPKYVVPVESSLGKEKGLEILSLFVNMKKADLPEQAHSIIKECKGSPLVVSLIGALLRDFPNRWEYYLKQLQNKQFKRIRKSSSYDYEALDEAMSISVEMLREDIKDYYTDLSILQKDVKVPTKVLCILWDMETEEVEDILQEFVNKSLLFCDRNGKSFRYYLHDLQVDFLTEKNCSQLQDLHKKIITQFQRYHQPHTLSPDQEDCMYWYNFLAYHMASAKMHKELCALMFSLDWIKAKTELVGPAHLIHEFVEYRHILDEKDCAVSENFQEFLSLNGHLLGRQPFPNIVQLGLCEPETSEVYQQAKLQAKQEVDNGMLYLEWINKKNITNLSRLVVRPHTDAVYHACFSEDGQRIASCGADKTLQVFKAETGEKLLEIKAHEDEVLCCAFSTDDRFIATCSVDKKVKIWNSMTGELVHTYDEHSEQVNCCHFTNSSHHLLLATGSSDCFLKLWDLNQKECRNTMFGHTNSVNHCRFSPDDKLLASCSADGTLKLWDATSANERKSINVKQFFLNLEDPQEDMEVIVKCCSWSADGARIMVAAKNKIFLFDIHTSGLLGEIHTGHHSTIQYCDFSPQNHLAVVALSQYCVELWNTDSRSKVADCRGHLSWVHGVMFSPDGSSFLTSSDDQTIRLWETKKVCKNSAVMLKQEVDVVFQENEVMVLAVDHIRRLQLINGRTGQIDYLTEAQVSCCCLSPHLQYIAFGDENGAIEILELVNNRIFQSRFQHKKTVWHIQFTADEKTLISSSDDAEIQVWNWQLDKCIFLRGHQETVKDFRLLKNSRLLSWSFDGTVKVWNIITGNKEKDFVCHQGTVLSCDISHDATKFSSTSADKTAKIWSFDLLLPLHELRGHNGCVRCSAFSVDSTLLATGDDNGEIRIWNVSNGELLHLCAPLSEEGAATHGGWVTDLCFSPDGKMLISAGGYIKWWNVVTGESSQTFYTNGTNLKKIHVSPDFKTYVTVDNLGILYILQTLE
#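 Schedule: 30 min preincubation, 50 min reaction, room temperature / System: biochemical Apaf-1 apoptosome reconstitution / Medium: 20 mM HEPES pH 7.5 with CHAPS, BSA / Evaluation: Caspase-3 cleavage activity downstream of Apaf-1 activation / Detection: Caspase-3-released Rh110 fluorescence, 540 nm emission, 480 nm excitation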
# Rh110 act interf: counter-screen for Apaf-1 activators: fluorescence interference; Rh110 fluorescence interference, quenched caspase reaction, Ex480/Em540; fluorescence interference (activity change), % at 20 µM, hits read low; 980 tested, under 10 active; shares compounds with Apaf1 activ; AID 504616;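 active = mean activity change at or below -40% when tested at 20 µM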
# Apaf-1 act conf: confirmation of human Apaf-1 activators | activity change, negative = activation, % at 20 µM | AID 504617 | reconstituted apoptosome caspase-3 activity, DEVD-Rh110 fluorescence; stronger effect = lower value | shares compounds with Apaf1 activ | hit rate 5% among 980;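 active = mean activity change at or below -40%, meaning activation of 40% or more, at 20 µM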
# Fluor interf act: shows fluorescence interference in the Apaf-1 activator assay format. shares compounds with Apaf1 activ. fluorescence interference counterscreen. EC50, µM. 55 tested, under 10 active. AID 588592; call rule not given here
# The depositor's hits bear a star; nt = no result given. Only a sample is shown.
SMILES,Apaf1 activ,Rh110 act interf,Apaf-1 act conf,others
CC1=NN(c2ccc(Cl)cc2)C(=O)C1C(c1ccccc1O)c1c(C)[nH]n(-c2ccc(Cl)cc2)c1=O (stereo unspecified),97,nt,nt,
CC(C)c1c(Cl)c(O)c(-c2ccccc2)c(=O)n1-c1ccc(F)cc1,-40*,-6,12,
Nc1c(C(=O)NCc2ccco2)c2nc3ccccc3nc2n1CCc1ccc(F)cc1,78,nt,nt,
CC(Sc1ccc2ccccc2n1)C(=O)O (stereo unspecified),6,nt,nt,
CC(C)CCn1c(N)c(S(=O)(=O)c2cccs2)c2nc3ccccc3nc21,51,nt,nt,
COc1ccc(OC)c(Nc2cc3ccccc3c(=O)[nH]2)c1,97,nt,nt,
O=C(COC(=O)c1ccccc1)NCC1CCCO1 (stereo unspecified),56,nt,nt,
COc1ccc(-c2sc3cc4c(cc3c2C#CC2(N)CCCCC2)OCO4)cc1,72,nt,nt,
Clc1nc(Nc2ccc(N3CCOCC3)cc2)c2ccccc2n1,-393*,6,6,
O=C1c2ccccc2-c2onc3c(N4CCN(CCO)CC4)cc(N4CCN(C(=O)c5ccco5)CC4)c1c23,52,nt,nt,
COC(=O)c1ccccc1NC(=O)CN1C(=O)CSC1=O,-48*,-6,8,
CC(=O)c1cccc(NC(=O)CSc2ccc(-c3ccco3)nn2)c1,45,nt,nt,
CCOc1ccccc1NC(=O)CCS(=O)(=O)c1ccc(Br)cc1,-220*,12,-128*,Fluor interf act=>100
CCOc1cc(C2C(C(C)=O)=C(O)C(=O)N2CCc2c[nH]c3ccccc23)ccc1O (stereo unspecified),49,nt,nt,
O=C1Cc2cc(S(=O)(=O)N3CCNCC3)ccc2N1,40,nt,nt,
NC(CO)C(=O)NNCc1ccc(O)c(O)c1O (stereo unspecified),51,nt,nt,
c1ccc(-c2noc(CN3CCN(c4cnccn4)CC3)n2)cc1,-92*,3,1,
Cc1ccc(-n2nc3c(c2NC(=O)c2ccco2)CS(=O)(=O)C3)cc1C,-391*,-9,8,
Fc1ccc(CN2CCSCC2)cc1Br,-115*,-7,9,
COc1ccc([N+](=O)[O-])cc1NC(=O)CCS(=O)(=O)c1ccc(Br)cc1,-111*,-5,-101*,Fluor interf act=>100
CCN(CC)c1ccc(NC(=O)c2cnn(CC)c2)cc1,-55*,7,11,
COc1ccc([N+](=O)[O-])cc1NC1C2CC3CC(C2)CC1C3 (stereo unspecified),-522*,9,12,
O=C(c1ccco1)[C@@H]1[C@@H]2C(=O)N(c3ccccc3)C(=O)[C@@H]2C2c3ccccc3C=CN21 (stereo partly specified),86,nt,nt,
CCN1CCN(Cc2ccc(NC(=O)c3cc(NC(=O)c4cncc(-c5ccc(C#N)cc5)c4)cc(OC)c3)cc2C(F)(F)F)CC1,54,nt,nt,
Cc1ccc(/C=C/c2onc(C)c2S(=O)(=O)N2CCC(C(=O)N3CCN(C)CC3)CC2)cc1,45,nt,nt,
SMILES,Apaf1 activ,Rh110 act interf,Apaf-1 act conf,others
C#CCOCCOCCOCCNc1nc(N2CCN(C(=O)[C@H]([C@@H](C)CC)n3cc([C@@H](N)CC(C)C)nn3)CC2)nc(N2CCN(C(=O)[C@H](Cc3cc4ccccc4[nH]3)n3cc([C@@H](N)CC(C)C)nn3)CC2)n1,58,nt,nt,
CN(CCCN1c2ccccc2CCc2ccccc21)CC(=O)c1ccc(Cl)cc1,44,nt,nt,
CC(=O)c1ccc2c(c1)C1C=CCC1C(c1ccncc1)N2 (stereo unspecified),60,nt,nt,
CC1=C(C#N)C(=O)N(C2CCS(=O)(=O)C2)C(=O)/C1=C\c1ccco1 (stereo unspecified),54,nt,nt,
CCCCCCCCCCOC(=O)Cn1c(COc2ccccc2OC)[n+](C)c2ccccc21,71,nt,nt,
CC(=O)N1CCN(C(=S)Nc2ccc(SC(F)F)cc2)CC1,96,nt,nt,
CCOc1ccc2nc(NC3=NC(c4ccc(OC)cc4)CC(=O)N3)nc(C)c2c1 (stereo unspecified),79,nt,nt,
COc1ccc(/C=C2\SC(=S)N(CCC(=O)Nc3ccc(C(=O)O)cc3)C2=O)cc1OC,-364*,4,-133*,Fluor interf act=>100
O=C(NCC(F)(F)F)c1ccc(S(=O)(=O)Nc2ccccc2N2CCCC2)cc1,54,nt,nt,
CCCC(=O)OC1CC(C)N(C(=O)c2ccccc2)c2ccc(C)cc21 (stereo unspecified),-67*,7,17,
CC1CCN(C2=C(NS(=O)(=O)c3ccc(Cl)cc3)C(=O)c3ccccc3C2=O)CC1,46,nt,nt,
CCOc1cc(C)c(S(=O)(=O)Nc2ccc(Cl)cn2)cc1C,-40*,5,14,
CCOc1ccc2[nH]c(=O)c(CN(CC3CCCN3CC)C(=O)NCc3ccccc3)cc2c1 (stereo unspecified),-137*,0,9,
CCOC(=O)c1c(C)c(C(=O)NCC2CCCO2)c(C)n1C (stereo unspecified),-59*,-2,11,
COc1cc(C(=O)NC(C)c2ccc(-n3ccnc3)cc2)cc(OC)c1C (stereo unspecified),41,nt,nt,
CCn1cc(C(=O)OCC(=O)OC2CC(C)CCC2C(C)C)c(=O)c2ccc(C)nc21 (stereo unspecified),48,nt,nt,
C=CCn1c(SCC(=O)NCCc2ccccc2)nnc1C1CC1,42,nt,nt,
Cc1nn(CCc2nn[nH]n2)c2nc(-c3ccc(C4CCCCC4)cc3)cc(C(F)(F)F)c12,60,nt,nt,
CN(C=[N+](C)C)c1cccc2c1C(=O)c1ccccc1C2=O,43,nt,nt,
FC(F)(F)c1ccc(CN2C[C@@H]3C(c4ccc(Cl)nc4)C4(c5cccnc5)CC3(C4)[C@H]2c2ccccc2)cc1 (stereo partly specified),42,nt,nt,
COC(=O)c1cccnc1-n1c(=O)c2cccnc2n(Cc2cccc([N+](=O)[O-])c2)c1=O,-65*,-2,12,
CC/C(=C(\c1ccccc1)c1ccc(OCCN(C)C)cc1)c1ccccc1,69,nt,nt,
COc1ccc(/C=C2/Sc3ccc(C(=O)NCCN4CCCCCC4)cc3NC2=O)cc1,49,nt,nt,
CCc1noc(C)c1C(=O)N1CCN(S(=O)(=O)c2c(C)cc(C)cc2C)CC1,57,nt,nt,
COc1ccc(-n2nc3ccc(N)cc3n2)cc1Cl,95,nt,nt,
SMILES,Apaf1 activ,Rh110 act interf,Apaf-1 act conf,others
CCOC(=O)Nc1sc2c(c1C#N)CCCC2,-62*,-4,10,
CC(=O)c1cccc(CN2CCN(C3CCCC3)C(CCO)C2)c1 (stereo unspecified),-300*,-2,12,
CCCCN(CC)S(=O)(=O)c1ccc(C(=O)N(CCCN(C)C)c2nc3cc(C)cc(C)c3s2)cc1,47,nt,nt,
CCOC(=O)NNc1ccc2nonc2c1[N+](=O)[O-],96,nt,nt,
NCCCS(=O)(=O)O,-4,nt,nt,
Cc1ccc2c(c1)c(=O)c1c3n2CCN(C(=O)CCl)C3CC1 (stereo unspecified),64,nt,nt,
CCOC(=O)C1=C(c2ccccc2)NC(N)=NC1c1ccc(OCc2ccc(Cl)cc2)c(OC)c1 (stereo unspecified),58,nt,nt,
OCCN1CCN(CCCN2c3ccccc3Sc3ccc(C(F)(F)F)cc32)CC1,48,nt,nt,
C[C@H](NC(=O)c1ccc(C(C)(C)C)cc1)C(=O)N1CCN(C/C=C/c2ccccc2)CC1,43,nt,nt,
Oc1cccc2c(NC(=S)Nc3ccc(SC(F)F)cc3)cccc12,53,nt,nt,

# Source: PubChem BioAssay
